ChEMBL document CHEMBL1131203, “Second generation "peptoid" CCK-B receptor antagonists: identification and development of N-(adamantyloxycarbonyl)-alpha-methyl-(R)-tryptophan derivative (CI-1015) with an improved pharmacokinetic profile” (J Med Chem, 1998)

How the values were obtained:
[1] = Maximum plasma concentration was evaluated in HP-beta-CD solution at a dose of 20 mg/kg orally; assay type: ADME, organism-based; design: dose 20 mg/kg, route oral; details: po
How it was run: (§1)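 Fasted male Wistar rats, groups of 3–4, given a single oral 20 mg/kg dose in the stated vehicle. Heparinized plasma was collected from an implanted jugular-vein cannula at serial times out to 24 h, kept frozen, and assayed by validated HPLC-fluorescence. Cmax, tmax, AUC(0–∞) and terminal t1/2 were obtained by noncompartmental analysis. Values are means (%RSD).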

[2] = target: T1, Cholecystokinin receptor type A (Rattus norvegicus, UniProt P30551); assay: Inhibitory concentration against radioligand [125I]Bolton-Hunter labeled CCK-8 to cholecystokinin type A receptor in the rat pancreas
T1 sequence (P30551 whole entry): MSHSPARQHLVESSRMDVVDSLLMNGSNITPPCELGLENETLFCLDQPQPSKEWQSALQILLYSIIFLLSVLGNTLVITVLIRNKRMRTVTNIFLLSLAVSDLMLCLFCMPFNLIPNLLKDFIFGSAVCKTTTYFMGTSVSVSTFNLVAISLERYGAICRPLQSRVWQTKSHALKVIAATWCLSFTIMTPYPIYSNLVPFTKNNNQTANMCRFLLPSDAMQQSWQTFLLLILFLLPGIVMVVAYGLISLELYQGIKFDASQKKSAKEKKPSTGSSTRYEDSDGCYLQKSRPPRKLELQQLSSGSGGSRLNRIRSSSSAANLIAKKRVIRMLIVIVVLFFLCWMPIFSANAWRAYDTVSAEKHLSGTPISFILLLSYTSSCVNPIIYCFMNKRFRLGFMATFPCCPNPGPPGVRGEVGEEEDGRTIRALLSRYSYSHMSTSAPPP

[3] = Pharmacokinetic parameter AUC was evaluated in 100% PEG solution at a dose of 20 mg/kg orally; assay type: ADME, organism-based; design: dose 20 mg/kg, route oral; details: in vivo, po; how it was run: as §1
[4] = Pharmacokinetic parameter AUC evaluated in 0.5% methylcellulose suspension at a dose of 20 mg/kg orally; assay type: ADME, organism-based; design: dose 20 mg/kg, route oral; details: in vivo, po; how it was run: as §1
[5] = Pharmacokinetic parameter AUC was evaluated in HP-beta-CD solution at a dose of 20 mg/kg orally; assay type: ADME, organism-based; design: dose 20 mg/kg, route oral; details: in vivo, po; how it was run: as §1
[6] = Absolute oral bioavailability was evaluated in 0.5% methylcellulose suspentionat a dose of 20 mg/kg orally; assay type: ADME, organism-based; details: eutheria, in vivo
How it was run: (§2)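 Fasted male Wistar rats, groups of 3–4, given a single 20 mg/kg dose po or iv in the stated vehicle. Heparinized plasma was drawn from a jugular-vein cannula at serial times out to 24 h and assayed by validated HPLC-fluorescence. Absolute bioavailability is the dose-normalized ratio of AUC after po dosing to AUC after iv dosing.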

[7] = Pharmacokinetic parameter AUC was evaluated in 10% PEG suspension at a dose of 20 mg/kg orally; assay type: ADME, organism-based; design: dose 20 mg/kg, route oral; details: in vivo, po; how it was run: as §1
[8] = Absolute oral bioavailability was evaluated in 10% PEG suspension at a dose of 20 mg/kg orally; assay type: ADME, organism-based; details: eutheria, in vivo; how it was run: as §2
[9] = Pharmacokinetic parameter half-life was evaluated in 10% PEG suspension at a dose of 20 mg/kg orally; assay type: ADME, organism-based; design: dose 20 mg/kg, route oral; details: in vivo, po; how it was run: as §1
[10] = Oral bioavailability (dosed in HP-beta-CD solution) (dose 20 mg/kg p.o.); assay type: ADME, organism-based; details: eutheria, in vivo; how it was run: as §2
[11] = Absolute oral bioavailability was evaluated in 100% PEG solution; assay type: ADME, organism-based; details: eutheria, in vivo; how it was run: as §2
Mus musculus [12] = assay: Concentration in forebrain after 20 min of injection at a concentration of 1 mg/kg, iv in mice; assay type: functional
How it was run: (§3)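 Ex vivo binding: mice were dosed iv with compound or vehicle, given either as saline or as 10% EtOH–60% propylene glycol–30% saline. Forebrains were taken at 5, 10 or 20 min, homogenized in HEPES buffer with bacitracin at pH 7.2, and incubated with 50 pM [125I]BH-CCK8s for 2 h at 22 °C. After filtration, bound radioligand was gamma-counted and read against calibration curves prepared in vehicle tissue. Detection limit was about 1 pmol/forebrain. n = 3–13.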

[13] = Pharmacokinetic parameter half-life was evaluated in 100% PEG solution at a dose of 20 mg/kg orally; assay type: ADME, organism-based; design: dose 20 mg/kg, route oral; details: in vivo, po; how it was run: as §1
[14] = Maximum plasma concentration was evaluated in 10% of PEG suspension at a dose of 20 mg/kg orally; assay type: ADME, organism-based; design: dose 20 mg/kg, route oral; details: po; how it was run: as §1
Mus musculus [15] = assay: Concentration in forebrain after 5 min of injection at a concentration of 1 mg/kg, iv in mice; assay type: functional; how it was run: as §3
[16] = Pharmacokinetic parameter half-life evaluated in HP-beta-CD solution at a dose of 20 mg/kg orally; assay type: ADME, organism-based; design: dose 20 mg/kg, route oral; details: in vivo, po; how it was run: as §1
Mus musculus [17] = assay: Concentration in forebrain after 10 min of injection at a concentration of 1 mg/kg, iv in mice; assay type: functional; how it was run: as §3
[18] = Pharmacokinetic parameter tmax was evaluated in 10% PEG suspension at a dose of 20 mg/kg orally; assay type: ADME, organism-based; design: dose 20 mg/kg, route oral; details: in vivo, po; how it was run: as §1
[19] = Pharmacokinetic parameter half-life was evaluated in 0.5% methylcellulose suspension at a dose of 20 mg/kg orally; assay type: ADME, organism-based; design: dose 20 mg/kg, route oral; details: in vivo, po; how it was run: as §1
[20] = Pharmacokinetic parameter tmax was evaluated in HP-beta-CD solution at a dose of 20 mg/kg orally; assay type: ADME, organism-based; design: dose 20 mg/kg, route oral; details: in vivo, po; how it was run: as §1
[21] = Pharmacokinetic parameter Tmax was evaluated in 0.5% methylcellulose suspension; details: in vivo
[22] = Maximum plasma concentration was evaluated in 100% of PEG solution at a dose of 20 mg/kg orally; assay type: ADME, organism-based; design: dose 20 mg/kg, route oral; details: po; how it was run: as §1
[23] = Maximum plasma concentration was evaluated in 0.5% methylcellulose suspension at a dose of 20 mg/kg orally; assay type: ADME, organism-based; design: dose 20 mg/kg, route oral; details: po; how it was run: as §1
[24] = Pharmacokinetic parameter tmax was evaluated in 100% PEG solution at a dose of 20 mg/kg orally; assay type: ADME, organism-based; design: dose 20 mg/kg, route oral; details: in vivo, po; how it was run: as §1
[25] = Ratio of IC50 towards CCK-A receptor and CCK-B receptor
[26] = target: T2, Gastrin/cholecystokinin type B receptor (Mus musculus, UniProt P56481); assay: Inhibitory concentration against radioligand [125I]Bolton-Hunter labeled CCK-8 to cholecystokinin type B receptor in the mouse cerebral cortex; assay type: tissue-based
T2 sequence (P56481 whole entry): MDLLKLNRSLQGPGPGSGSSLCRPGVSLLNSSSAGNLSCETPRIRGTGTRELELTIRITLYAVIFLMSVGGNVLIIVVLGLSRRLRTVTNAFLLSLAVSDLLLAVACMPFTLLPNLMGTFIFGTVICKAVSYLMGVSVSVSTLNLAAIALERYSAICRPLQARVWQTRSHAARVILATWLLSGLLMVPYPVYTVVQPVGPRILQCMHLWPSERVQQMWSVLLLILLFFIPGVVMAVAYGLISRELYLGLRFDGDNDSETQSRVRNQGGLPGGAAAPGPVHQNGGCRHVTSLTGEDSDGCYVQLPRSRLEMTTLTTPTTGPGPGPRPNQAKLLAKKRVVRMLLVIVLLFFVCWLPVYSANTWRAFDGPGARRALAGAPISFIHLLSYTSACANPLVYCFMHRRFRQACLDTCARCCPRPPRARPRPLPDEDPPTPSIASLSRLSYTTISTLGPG

In the case of `C[C@](Cc1c[nH]c2ccccc12)(NC(=O)OC1C2CC3CC(C2)CC1C3)C(=O)N[C@@H]1CCCC[C@H]1O` (stereo partly drawn), the Cmax [1] is reported as 756 ng/mL, the IC50 [2] is reported as 2900 nM and the AUC [3] is reported as 724 ng·h/mL. The AUC [4] was 673 ng·h/mL, the AUC [5] was 2130 ng·h/mL and the bioavailability [6] was 8.9%. For the same compound, the AUC [7] was 953 ng·h/mL, the bioavailability [8] was 13% and the half-life [9] was 1.1 h. For the same compound, the bioavailability [10] was 28%, the bioavailability [11] was 9.6% and the Brain level (Mus musculus [12]) was 166 pmol/forebrain. It also gave a half-life [13] of 1.3 h, a Cmax [14] of 203 ng/mL and a Brain level (Mus musculus [15]) of 177 pmol/forebrain. For the same compound, the half-life [16] was 0.9 h, the Brain level (Mus musculus [17]) was 154 pmol/forebrain and the Tmax [18] was 3.5 h. For the same compound, the half-life [19] was 1 h, the Tmax [20] was 1.8 h and the Tmax [21] was 3 h. It also gave a Cmax [22] of 219 ng/mL, a Cmax [23] of 185 ng/mL and a Tmax [24] of 1 h.

With `C[C@](Cc1c[nH]c2ccccc12)(NC(=O)OC1C2CC3CC(C2)CC1C3)C(=O)NN1CC2CCC(CC2)C1` (stereo partly drawn) the IC50 [2] was 1560 nM, the Ratio [25] was 238 and the IC50 [26] was 6.5 nM.

With `C[C@](Cc1c[nH]c2ccccc12)(NC(=O)OC1C2CC3CC(C2)CC1C3)C(=O)NC1(CO)CCCC1` (stereo partly drawn) the IC50 [2] was 1420 nM, the Ratio [25] was 5.3 and the IC50 [26] was 268 nM.

With `C[C@](Cc1c[nH]c2ccccc12)(NC(=O)OC1C2CC3CC(C2)CC1C3)C(=O)NC1CC2CCC1C2` (stereo in doubt; 21) [listing 1 of 2 here] the IC50 [2] was 1460 nM and the IC50 [26] was 78.5 nM.

Compound `C[C@](Cc1c[nH]c2ccccc12)(NC(=O)OC1C2CC3CC(C2)CC1C3)C(=O)CNC1CCCCC1` (stereo partly drawn) has an IC50 [2] of 3330 nM, a Ratio [25] of 10.6 and an IC50 [26] of 314 nM.

For `C[C@](Cc1c[nH]c2ccccc12)(NC(=O)OC1C2CC3CC(C2)CC1C3)C(=O)NC1CC2CCC1C2` (stereo in doubt; 21) [listing 2 of 2 here], the Ratio [25] was 18.6.

`COC[C@H]1CCCN1NC(=O)[C@@](C)(Cc1c[nH]c2ccccc12)NC(=O)OC1C2CC3CC(C2)CC1C3` (stereo partly drawn) showed an IC50 [2] of 3430 nM, a Ratio [25] of 1370 and an IC50 [26] of 2.5 nM.

`C[C@](Cc1c[nH]c2ccccc12)(NC(=O)OC1C2CC3CC(C2)CC1C3)C(=O)NC1CCCCC1O` (stereo partly drawn) showed an IC50 [2] of 1380 nM.

In the case of `COC(=O)C1(NC(=O)[C@@](C)(Cc2c[nH]c3ccccc23)NC(=O)OC2C3CC4CC(C3)CC2C4)CCCCC1` (stereo partly drawn), the IC50 [2] is reported as 1990 nM, the Ratio [25] is reported as 10.4 and the IC50 [26] is reported as 191 nM.

`C[C@](Cc1c[nH]c2ccccc12)(NC(=O)OC1C2CC3CC(C2)CC1C3)C(=O)NN1CCCC1` (stereo partly drawn) showed an IC50 [2] of 10800 nM, a Ratio [25] of 82 and an IC50 [26] of 132 nM.

Compound `C[C@](Cc1c[nH]c2ccccc12)(NC(=O)OC1C2CC3CC(C2)CC1C3)C(=O)NC1(C(=O)O)CCCCC1` (stereo partly drawn) has an IC50 [2] of 1520 nM, a Ratio [25] of 18.4 and an IC50 [26] of 83 nM.

For `C[C@](Cc1c[nH]c2ccccc12)(NC(=O)OC1C2CC3CC(C2)CC1C3)C(=O)NN1CCCCC1` (stereo partly drawn), the IC50 [2] was 3830 nM, the Ratio [25] was 194 and the IC50 [26] was 19.7 nM.

Work on `C[C@](Cc1c[nH]c2ccccc12)(NC(=O)OC1C2CC3CC(C2)CC1C3)C(=O)NN1CCCCCC1` (stereo partly drawn) yielded an IC50 [2] of 3040 nM, a Ratio [25] of 248 and an IC50 [26] of 12.2 nM.

Compound `COC[C@@H]1CCCN1NC(=O)[C@@](C)(Cc1c[nH]c2ccccc12)NC(=O)OC1C2CC3CC(C2)CC1C3` (stereo partly drawn) has an IC50 [2] of 6900 nM, a Ratio [25] of 105 and an IC50 [26] of 65.4 nM.
